Experimental data as given in ChEMBL document CHEMBL1125937, “Nucleosides and nucleotides. 100. 2'-C-cyano-2'-deoxy-1-beta-D-arabinofuranosyl-cytosine (CNDAC): design of a potential mechanism-based DNA-strand-breaking antineoplastic nucleoside” (J Med Chem, 1991).
≈ marks a conversion by molar mass, not a printed value.

Columns and labels:
Format in all cases: functional, cell-based
QG-56 = test: Inhibitory effect tested in vitro for the growth of Lung squamous-cell carcinoma QG-56 cell line; conditions: Homo sapiens
In short: (§1)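 MTT assay: tumor cells seeded at 1 × 10^4 per well, incubated 72 h with or without compound, then MTT added and OD 570 nm read. % inhibition = [1 − OD sample/OD control] × 100. IC50 is the concentration giving 50% inhibition of cell growth.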

PC-13 = test: Inhibitory effect tested in vitro for the growth of Lung adenocarcinoma PC-13 cell line; conditions: Homo sapiens, in the assay text read “Lung large-cell carcinoma” for “Lung adenocarcinoma”; in short: as §1
PC-3 = test: Inhibitory effect tested in vitro for the growth of Lung adenocarcinoma PC-3 cell line; conditions: Homo sapiens; in short: as §1
PC-8 = test: Inhibitory effect tested in vitro for the growth of Lung adenocarcinoma PC-8 cell line; conditions: Homo sapiens; in short: as §1
PC-9 = test: Inhibitory effect tested in vitro for the growth of Lung adenocarcinoma PC-9 cell line; conditions: Homo sapiens; in short: as §1
HOS-TE85 = test: Inhibitory effect tested in vitro for the growth of Osteosarcoma MNNG-HOS cell line; conditions: Homo sapiens; in short: as §1
OST = test: Inhibitory effect tested in vitro for the growth of Osteosarcoma OST cell line; conditions: Homo sapiens; in short: as §1
SK-ES1 = test: Inhibitory effect tested in vitro for the growth of Osteosarcoma SK-ES-1 cell line; conditions: Homo sapiens; in short: as §1
MKN-28 = test: Inhibitory effect tested in vitro for the growth of Stomach adenocarcinoma MKN- 28 cell line; conditions: Homo sapiens; in short: as §1
NUGC-4 = test: Inhibitory effect tested in vitro for the growth of Stomach adenocarcinoma NUGC-4 cell line; conditions: Homo sapiens; in short: as §1
SW480 = test: Inhibitory effect tested in vitro for the growth of colon adenocarcinoma SW-480 cell line; conditions: Homo sapiens; in short: as §1
KHOS-321H = test: Inhibitory effect tested in vitro for the growth of Osteosarcoma KHOS-321H cell line; conditions: Homo sapiens; in short: as §1
ST-KM-1 = test: Inhibitory effect tested in vitro for the growth of Stomach adenocarcinoma ST-KM cell line; conditions: Homo sapiens; in short: as §1
MKN-1 = test: Inhibitory effect tested in vitro for the growth of Stomach adenocarcinoma MKN-1 cell line; conditions: Homo sapiens; in short: as §1
MKN-7 = test: Inhibitory effect tested in vitro for the growth of Stomach adenocarcinoma MKN-7 cell line; conditions: Homo sapiens; in short: as §1

Row | IC50 (PC-3) | IC50 (PC-9) | IC50 (SK-ES1) | IC50 (MKN-28) | IC50 (SW480) | IC50 (MKN-1) | IC50 (MKN-7) | Compound | IC50 (QG-56) | IC50 (PC-13) | IC50 (PC-8) | IC50 (HOS-TE85) | IC50 (OST) | IC50 (NUGC-4) | IC50 (KHOS-321H) | IC50 (ST-KM-1)
1 | > 100 µg/mL | 1.6 µg/mL (≈ 6.58 µM) | 0.09 µg/mL (≈ 0.37 µM) | 4.5 µg/mL (≈ 18.5 µM) | > 100 µg/mL |  |  | Nc1ccn([C@@H]2O[C@H](CO)[C@@H](O)[C@H]2O)c(=O)n1 [CYTIDINE] | > 100 µg/mL | > 100 µg/mL | 0.28 µg/mL (≈ 1.15 µM) | 2.6 µg/mL (≈ 10.7 µM) | > 100 µg/mL | > 100 µg/mL | 0.27 µg/mL (≈ 1.11 µM) | > 100 µg/mL
2 | 5.6 µg/mL (≈ 22.2 µM) | 4.4 µg/mL (≈ 17.4 µM) | 2.2 µg/mL (≈ 8.72 µM) | 1.7 µg/mL (≈ 6.74 µM) | 0.27 µg/mL (≈ 1.07 µM) | 2.1 µg/mL (≈ 8.33 µM) | 1.4 µg/mL (≈ 5.55 µM) | N#C[C@H]1[C@H](O)[C@@H](CO)O[C@H]1n1ccc(N)nc1=O [TAS-109] | 40 µg/mL (≈ 159 µM) | > 100 µg/mL | 4.6 µg/mL (≈ 18.2 µM) | 6.8 µg/mL (≈ 27 µM) | 6.4 µg/mL (≈ 25.4 µM) | 5.2 µg/mL (≈ 20.6 µM) | 4.5 µg/mL (≈ 17.8 µM) | 2.8 µg/mL (≈ 11.1 µM)
